Bioassay records deposited in PubChem by several laboratories.
Rows were chosen to be rich in hits. Some 1% of all compounds tested hit in one or more screens of this group.
CTSL1 counter: cathepsin L1 inhibition, PFM18AAP counter-screen; recombinant F. hepatica cathepsin L1, Z-Leu-Arg-MCA fluorescence; inhibition, % at 5.96 µM; hit rate 0.49% among 300,000; AID 1906;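 active means inhibition above the mean of all tested compounds plus 3 SD, set per screening campaign, cut at about 17% in these data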;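 further: 0% = plate median of test compound wells and 100% = 1 µM Z-Phe-Ala-diazomethylketone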
p-CIP stab down: lowers stability of the mouse p/CIP coactivator protein; F442A p/CIP-EGFP cells, EGFP fluorescence, 16 h; decrease of EGFP signal, % at 10 µM; hit rate 0.01% among 290,000;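 active means EGFP signal decrease of at least 30% at 10 µM or well 3 SD below plate mean, unless failing retest; inactive means the rest, including hits failing retest or dose response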
Arr AP2 block: blocks beta-arrestin peptide binding to AP2 adaptin; FITC-arrestin peptide / GST-AP2 beads, flow cytometry; AP2 beta2 appendage carries R879A mutation; inhibition, % at 10 µM; hit rate 0.31% among 340,000; AID 504490;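 active means inhibition above a set limit, near 3 SD of compounds lacking own fluorescence, cut at about 54% in these data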;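 further: plate controls were DMSO wells for no effect and 5 µM unlabelled arrestin peptide for full effect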
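Material – GST-tagged AP2 beta2-adaptin appendage (R879A) on 4 µm glutathione beads · Probe or stimulus – fluorescein-tagged arrestin peptide at 50 nM final · Timing – 12 min plus 1 h, RT · Detection – bead flow cytometry, FITC channel · Read-out basis – inhibition as reduced fluorescein signal on beads, percent · Medium – PBS plus Tween 20 (0.05%) and BSA (0.1%)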
Hep lipid drop: hepatic lipid droplet formation modulation; AML12 mouse hepatocytes, oleate lipid droplets, BODIPY imaging; inhibition, % at 6.5 µM; hit rate 0.4% among 240,000; AID 1656;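 active means lipid droplet intensity inhibited by at least 50%, with more than 500 cells counted; inconclusive means wells with under 300 cells, treated as cytotoxic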
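Assay system: AML12 hepatocytes (mouse) / Also added: 100 µM oleic acid challenge / Times: overnight treatment with compound plus oleate / Detection: high-content imaging of BODIPY-stained droplets and DAPI nuclei / Evaluation: % inhibition of lipid droplet signal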
Lipid drop inh: confirmation of inhibitors of hepatic lipid droplet formation | shares compounds with Hep lipid drop | hit rate 65% among 870 | AML12 mouse hepatocytes, BODIPY lipid droplet imaging; droplets induced with 100 µM oleic acid | inhibition, % at 5.2 µM | AID 463183;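 active means inhibition of lipid droplet metric at least 50%, with more than 300 cells in each of four replicates; inconclusive means wells under 300 cells, flagged as toxic or low count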;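 further: plate controls were DMSO with oleic acid for no effect and 5 µM Triacsin-C for full effect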
AML12 tox img: AML12 hepatocyte cytotoxicity (counter-screen); shares compounds with Hep lipid drop; AML12 mouse hepatocytes, DAPI nuclear morphology cytotoxicity imaging; active compounds read high; cells fed 100 µM oleate overnight; z-score at 5 µM; hit rate 3% among 870; AID 463200; in the data active means z-score above about 6.3;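 further: compound exposure lasted overnight at 37 °C before fixation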
AML12 tox ATP: confirmation of cytotoxicity in AML12 mouse hepatocytes; AML12 mouse hepatocyte viability, ATP luminescence; cells loaded with 100 µM oleic acid; cytotoxicity, % at 50 µM; shares compounds with Hep lipid drop; 530 tested, under 10 active; AID 463219;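 active means cytotoxicity above 50% in each of four replicates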;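 further: compound exposure lasted overnight at 37 °C before the ATP read; 0% = DMSO-treated cells and 100% = wells with no cells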
Numbers without * were called inactive; ? = inconclusive; nt = not tested or not shown.

SMILES	CTSL1 counter	p-CIP stab down	Arr AP2 block	Hep lipid drop	Lipid drop inh	AML12 tox img	AML12 tox ATP
CC(C)OC(=O)/C(=C/c1ccc2c(c1)c1ccccc1n2C)NC(=O)c1ccccc1	1.9	-3.9	9.7	53.3*	96.4*	-0.205	-6.2
CC(=O)c1cccc(N=Nc2c(-c3ccccc3)[nH]n(-c3ccccc3)c2=O)c1	1.2	-6.4	3.9	101.0*	109.6*	-0.346	-1.0
COc1ccc(S(=O)(=O)N(CC(=O)N2CCCCCC2)c2ccccc2OC)cc1	3.3	4.5	3.5	58.0*	-11.8	-1.35	nt
CC1=C/C(=N\Nc2ccccc2[N+](=O)[O-])CC(C)(C)C1	6.5	5.8	-3.7	76.8*	114.7*	-0.266	nt
CCOc1ccc(CCNC(=O)c2c(C)nn(-c3ccccc3)c2Cl)cc1OCC	-1.0	-0.2	-2.5	51.8*	71.6*	-0.468	8.5
Nc1nc(-c2ccc(Cl)cc2)c(N=Nc2ccc(S(=O)(=O)N3CCOCC3)cc2)s1	-7.6	6.7	-10.7	64.7*	33.2	0.732	nt
CC12CCC(=O)N1C(C(=O)Nc1nnc(SCc3ccccc3)s1)CS2 (stereo not drawn)	11.5	nt	-1.5	nt	nt	nt	nt
C=CCn1c(SCC(C)=O)nc2scc(-c3ccc(C)o3)c2c1=O	5.4	1.3	18.5	38.8	nt	nt	nt
Cc1ccc(NC2=NCC(=O)N2C2CCCC2)cc1	0.8	0.1	20.4	14.8	nt	nt	nt
CC(C)COc1cccc(-c2cc(C(=O)Nc3ccon3)c3ccccc3n2)c1	4.9	7.9	5.3	50.4*	80.5*	0.0251	-9.8
COc1ccc(-c2nc3c(c4nnc(SC(C)C(=O)Nc5ccc(C)cc5)n24)COC(C)(C)C3)cc1 (stereo not drawn)	1.0	6.2	2.8	62.1*	79.4*	-0.771	-6.2
CC(=O)Nc1ccc(C(=O)COC(=O)c2ccco2)c(F)c1	nt	nt	-3.2	nt	nt	nt	nt
C#CC(=O)N(c1ccc(OC)c(OC)c1)C(C(=O)NC1CCCC1)c1cccs1 (stereo not drawn)	6.5	-12.3	3.8	109.5*	?	34.8*	nt
Cc1[nH]n(-c2ccccc2)c(=O)c1N=Nc1cccc(Cl)c1	-3.9	2.6	-10.9	63.7*	100.6*	-0.0574	0.4
COc1ccc(C2=NN(C(=O)CN3CCOCC3)C(c3nc4ccccc4[nH]3)C2)cc1 (stereo not drawn)	5.4	1.1	1.5	23.8	nt	nt	nt
CCOc1cc2[nH]c(=O)n(CCCC(=O)NCc3ccco3)c(=O)c2cc1OCC	-0.2	4.1	-6.9	nt	nt	nt	nt
CCOC(=O)N1CCN(C(=O)CN(c2ccccc2OC)S(=O)(=O)c2ccc(OC)cc2)CC1	5.5	-8.5	4.2	0.2	nt	nt	nt
CCCCCC(=O)Nc1cccc(S(=O)(=O)NC2=NCCC2)c1	nt	nt	-11.8	nt	nt	nt	nt
NC(=NCc1ccccc1)C(N=Nc1ccccc1)C(=O)NCc1ccccc1 (stereo not drawn)	nt	nt	-0.3	nt	nt	nt	nt
COCCN(CC(=O)Nc1cccc(S(=O)(=O)N2CCCC2)c1)Cc1nc2ccccc2c(=O)[nH]1	nt	nt	9.5	nt	nt	nt	nt
Cc1c(O)ccc(/C=N/Nc2nc(-c3cccnc3)nc3ccccc23)c1O	6.3	-10.9	1.5	52.5*	81.2*	10.9*	nt
CN(C)C1(CNC(=O)c2cccc(S(=O)(=O)NCc3ccccc3)c2)CCCCC1	nt	nt	4.8	nt	nt	nt	nt
COc1ccc(NC(=O)CSc2nc3ccccc3nc2N2CCCC2)cc1Cl	1.9	-5.2	13.9	64.4*	96.4*	-0.144	4.7
CCN(CC)c1ccc(NC(=O)CN2CCN(S(=O)(=O)c3cc(Cl)ccc3OC)CC2)cc1	2.0	-1.3	5.4	59.7*	62.9*	0.61	12.3
Cc1cc(C)cc(NC(=O)CSc2nc3ccccc3nc2N2CCCC2)c1	3.1	-2.1	14.9	70.5*	107.3*	-0.284	17.0
SMILES	CTSL1 counter	p-CIP stab down	Arr AP2 block	Hep lipid drop	Lipid drop inh	AML12 tox img	AML12 tox ATP
CCCOc1ccc(-c2csc(NC(=O)CN3C(=O)CCC3=O)n2)cc1	1.3	-6.5	0.9	94.9*	109.0*	-0.434	nt
COc1ccccc1N1CCN(C(=O)Cn2ncc3c([nH]c4ccccc43)c2=O)CC1	3.6	1.6	-0.6	52.4*	70.8*	-1.48	7.6
Cc1cccc(NC(=O)CSc2nc3ccccc3nc2N2CCCC2)c1C	-0.9	8.5	-2.7	55.2*	63.2	-0.264	nt
CC(C)c1ccc(-c2nnn(CC(=O)N3CCCCC3)n2)cc1	-3.6	-17.9	11.7	-5.6	nt	nt	nt
COC(=O)/C(=C\c1ccc2c(c1)c1ccccc1n2C)NC(=O)c1ccccc1	1.9	-2.3	2.6	51.7*	92.6*	0.985	0.8
COC(=O)Cc1[nH]n(-c2nc3ccccc3s2)c(=O)c1C(C)=O	-3.4	-12.4	14.5	-1.7	nt	nt	nt
Cc1ccc(S(=O)(=O)CC(N)=O)cc1	-1.9	-2.9	28.5	15.7	nt	nt	nt
CCCOc1cccc(-c2cc(C(=O)NN)c3ccccc3n2)c1	3.4	-6.2	26.7	0.5	nt	nt	nt
Cc1ccccc1CC(=O)NC1CCCc2ccccc21 (stereo not drawn)	2.9	-3.1	-5.4	-8.7	nt	nt	nt
O=C(CSc1nc2ncc(Br)cc2[nH]1)c1ccc([N+](=O)[O-])cc1	-0.2	4.7	0.2	-1.2	nt	nt	nt
Cc1ccc(C)c(C(=O)N2CCN(c3ncccn3)CC2)c1	-1.6	-3.3	1.2	57.1*	-12.9	-0.174	nt
c1ccc2[nH]c(SCc3cn4cccnc4n3)nc2c1	-0.3	-2.8	-6.2	10.3	nt	nt	nt
OCC[C@@H]1C[C@H](O)[C@@H](O)[C@]2(Cc3ccccc3O2)O1	-0.4	1.2	-6.8	62.3*	45.0	0.0827	nt
Cc1ccc(-n2nc(C)c3c(=O)[nH]c(C(F)(F)F)nc32)cc1	-2.7	-1.4	nt	73.8*	12.0	-0.309	nt
O=C(c1nn2c(C(F)(F)F)cc(-c3cccs3)nc2c1Cl)N1CCCc2ccccc21	0.7	-7.5	-132.8	53.4*	26.4	1.44	nt
CCOc1cc2[nH]c(=O)n(CCCC(=O)N(C)Cc3ccccc3)c(=O)c2cc1OCC	1.4	0.5	5.5	69.9*	107.2*	-0.476	10.3
COc1ccc(C(=O)CCC(=O)Nc2ccc(N3CCCCC3)cc2)cc1OC	-2.3	-11.0	14.2	91.8*	108.2*	0.00106	10.8
CC(C)CN(C(=O)c1ccc(S(=O)(=O)N2CCCCC2)cc1)C1CCS(=O)(=O)C1 (stereo not drawn)	nt	nt	-6.6	nt	nt	nt	nt
O=c1[nH]c(Nc2ccccc2Cl)cc2ccccc12	15.0	nt	-1.5	nt	nt	nt	nt
O=C(Cc1cccc(NC(=O)C2CCCN(C(=O)C3CCC3)C2)c1)Nc1ccc(C(=O)N2CCOCC2)cc1 (stereo not drawn)	nt	nt	-4.7	nt	nt	nt	nt
COc1ccccc1N1CCN(C(=O)CSc2nc3ccccc3nc2N2CCCCC2)CC1	1.1	8.6	0.6	14.5	nt	nt	nt
